From ChEMBL document CHEMBL1136290, “Concise synthesis and biological activities of 2alpha-alkyl- and 2alpha-(omega-hydroxyalkyl)-20-epi-1alpha,25-dihydroxyvitamin D3” (2003)

Experiments:
HL-60 = experiment: In vitro induction of HL-60 cell differentiation.; type: functional, Homo sapiens; design: reference not given here
Procedure, shortened: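 HL-60 differentiation was scored by the NBT reduction method.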

[1] = target: T1, Vitamin D3 receptor (Bos taurus) (UniProt Q28037); experiment: Binding affinity at bovine thymus Vitamin D3 receptor relative to 1-alpha,25-Dihydroxyvitamin D3.
T1 sequence (whole entry): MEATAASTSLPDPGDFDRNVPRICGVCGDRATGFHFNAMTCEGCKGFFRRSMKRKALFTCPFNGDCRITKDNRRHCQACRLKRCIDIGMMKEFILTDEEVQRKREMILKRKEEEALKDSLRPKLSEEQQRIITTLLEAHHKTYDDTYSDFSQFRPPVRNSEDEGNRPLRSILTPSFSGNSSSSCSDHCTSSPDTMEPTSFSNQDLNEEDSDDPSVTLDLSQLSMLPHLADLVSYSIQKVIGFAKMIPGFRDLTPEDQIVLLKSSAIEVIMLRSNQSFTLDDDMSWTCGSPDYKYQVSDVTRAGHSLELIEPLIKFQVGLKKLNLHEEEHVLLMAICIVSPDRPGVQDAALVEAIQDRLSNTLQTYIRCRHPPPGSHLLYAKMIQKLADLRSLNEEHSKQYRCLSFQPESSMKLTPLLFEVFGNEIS

Row | SMILES | relative binding affinity (RBA) [1] | Potency (HL-60)
1 | C=C1/C(=C\C=C2/CCC[C@]3(C)[C@@H]([C@H](C)CCCC(C)(C)O)CC[C@@H]23)C[C@@H](O)[C@H](CCO)[C@@H]1O | 70 | 86
2 | C=C1/C(=C\C=C2/CCC[C@]3(C)[C@@H]([C@@H](C)CCCC(C)(C)O)CC[C@@H]23)C[C@@H](O)C[C@@H]1O | 400 | 3571
3 | C=C1/C(=C\C=C2/CCC[C@]3(C)[C@@H]([C@@H](C)CCCC(C)(C)O)CC[C@@H]23)C[C@@H](O)[C@H](CCCC)[C@@H]1O | 33 | 2300
4 | C=C1/C(=C\C=C2/CCC[C@]3(C)[C@@H]([C@H](C)CCCC(C)(C)O)CC[C@@H]23)C[C@@H](O)C[C@@H]1O [CALCITRIOL] | 100 | 100
5 | C=C1/C(=C\C=C2/CCC[C@]3(C)[C@@H]([C@H](C)CCCC(C)(C)O)CC[C@@H]23)C[C@@H](O)[C@H](C)[C@@H]1O | 400 | 258
6 | C=C1/C(=C\C=C2/CCC[C@]3(C)[C@@H]([C@@H](C)CCCC(C)(C)O)CC[C@@H]23)C[C@@H](O)[C@H](C)[C@@H]1O | 1200 | 9688
7 | C=C1/C(=C\C=C2/CCC[C@]3(C)[C@@H]([C@H](C)CCCC(C)(C)O)CC[C@@H]23)C[C@@H](O)[C@H](CCCO)[C@@H]1O | 300 | 240
8 | C=C1/C(=C\C=C2/CCC[C@]3(C)[C@@H]([C@@H](C)CCCC(C)(C)O)CC[C@@H]23)C[C@@H](O)[C@H](CCCCO)[C@@H]1O | 183 | 3910
9 | C=C1/C(=C\C=C2/CCC[C@]3(C)[C@@H]([C@@H](C)CCCC(C)(C)O)CC[C@@H]23)C[C@@H](O)[C@H](CO)[C@@H]1O | 190 | 570
10 | C=C1/C(=C\C=C2/CCC[C@]3(C)[C@@H]([C@@H](C)CCCC(C)(C)O)CC[C@@H]23)C[C@@H](O)[C@H](CCC)[C@@H]1O | 119 | 1750
11 | C=C1/C(=C\C=C2/CCC[C@]3(C)[C@@H]([C@@H](C)CCCC(C)(C)O)CC[C@@H]23)C[C@@H](O)[C@H](CCCO)[C@@H]1O | 370 | 4900

Continued, in another order:

Row | relative binding affinity (RBA) [1] | SMILES | Potency (HL-60)
12 | 320 | C=C1/C(=C\C=C2/CCC[C@]3(C)[C@@H]([C@@H](C)CCCC(C)(C)O)CC[C@@H]23)C[C@@H](O)[C@H](CCO)[C@@H]1O | 4030
13 | 8 | C=C1/C(=C\C=C2/CCC[C@]3(C)[C@@H]([C@H](C)CCCC(C)(C)O)CC[C@@H]23)C[C@@H](O)[C@H](CCCC)[C@@H]1O | 74
14 | 40 | C=C1/C(=C\C=C2/CCC[C@]3(C)[C@@H]([C@H](C)CCCC(C)(C)O)CC[C@@H]23)C[C@@H](O)[C@H](CC)[C@@H]1O | 106
15 | 120 | C=C1/C(=C\C=C2/CCC[C@]3(C)[C@@H]([C@H](C)CCCC(C)(C)O)CC[C@@H]23)C[C@@H](O)[C@H](CCCCO)[C@@H]1O | 460
16 | 150 | C=C1/C(=C\C=C2/CCC[C@]3(C)[C@@H]([C@@H](C)CCCC(C)(C)O)CC[C@@H]23)C[C@@H](O)[C@H](CC)[C@@H]1O | 4200
17 | 20 | C=C1/C(=C\C=C2/CCC[C@]3(C)[C@@H]([C@H](C)CCCC(C)(C)O)CC[C@@H]23)C[C@@H](O)[C@H](CO)[C@@H]1O | 10
18 | 20 | C=C1/C(=C\C=C2/CCC[C@]3(C)[C@@H]([C@H](C)CCCC(C)(C)O)CC[C@@H]23)C[C@@H](O)[C@H](CCC)[C@@H]1O | 44
